From ChEMBL document CHEMBL1135686, “Binding model for nonpeptide antagonists of alpha(v)beta(3) integrin” (J Med Chem, 2002)

Each compound was assayed against Integrin alpha-V/beta-3 (Homo sapiens, UniProt P05106+P06756) (assay: Inhibition of Vitronectin receptor, integrin alphaV-beta3 expressed in HEK 293 cells).
Type: cell-based, HEK293
Summary of the method: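 Human recombinant αvβ3 was purified from HEK 293 cells overexpressing it, following a placental αvβ3 purification method, and captured on lyophilized wheat germ agglutinin SPA beads. Values are reported as IC50.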

Sequence of Integrin alpha-V/beta-3 (P05106 27-788 limits assumed): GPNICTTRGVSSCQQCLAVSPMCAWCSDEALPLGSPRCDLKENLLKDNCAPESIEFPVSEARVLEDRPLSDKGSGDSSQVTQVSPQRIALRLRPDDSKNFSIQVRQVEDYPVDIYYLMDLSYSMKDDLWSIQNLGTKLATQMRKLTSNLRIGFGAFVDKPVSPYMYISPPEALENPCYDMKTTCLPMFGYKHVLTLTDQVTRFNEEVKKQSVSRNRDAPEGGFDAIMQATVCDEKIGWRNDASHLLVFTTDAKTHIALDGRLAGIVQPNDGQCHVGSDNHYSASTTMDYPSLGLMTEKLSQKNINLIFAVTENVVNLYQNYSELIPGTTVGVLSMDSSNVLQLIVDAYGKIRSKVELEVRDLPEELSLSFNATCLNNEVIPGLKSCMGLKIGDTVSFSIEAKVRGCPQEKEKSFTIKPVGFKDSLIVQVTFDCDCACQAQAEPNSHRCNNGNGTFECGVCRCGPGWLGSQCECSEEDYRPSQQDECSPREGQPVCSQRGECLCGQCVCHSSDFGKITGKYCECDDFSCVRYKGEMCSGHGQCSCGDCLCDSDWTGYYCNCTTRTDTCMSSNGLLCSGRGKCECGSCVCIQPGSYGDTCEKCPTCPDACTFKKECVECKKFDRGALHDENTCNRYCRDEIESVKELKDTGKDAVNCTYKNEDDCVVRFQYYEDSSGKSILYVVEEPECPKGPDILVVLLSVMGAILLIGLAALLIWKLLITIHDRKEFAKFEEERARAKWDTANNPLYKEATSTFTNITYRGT
Sequence of Integrin alpha-V/beta-3 (P06756 31-889 limits assumed): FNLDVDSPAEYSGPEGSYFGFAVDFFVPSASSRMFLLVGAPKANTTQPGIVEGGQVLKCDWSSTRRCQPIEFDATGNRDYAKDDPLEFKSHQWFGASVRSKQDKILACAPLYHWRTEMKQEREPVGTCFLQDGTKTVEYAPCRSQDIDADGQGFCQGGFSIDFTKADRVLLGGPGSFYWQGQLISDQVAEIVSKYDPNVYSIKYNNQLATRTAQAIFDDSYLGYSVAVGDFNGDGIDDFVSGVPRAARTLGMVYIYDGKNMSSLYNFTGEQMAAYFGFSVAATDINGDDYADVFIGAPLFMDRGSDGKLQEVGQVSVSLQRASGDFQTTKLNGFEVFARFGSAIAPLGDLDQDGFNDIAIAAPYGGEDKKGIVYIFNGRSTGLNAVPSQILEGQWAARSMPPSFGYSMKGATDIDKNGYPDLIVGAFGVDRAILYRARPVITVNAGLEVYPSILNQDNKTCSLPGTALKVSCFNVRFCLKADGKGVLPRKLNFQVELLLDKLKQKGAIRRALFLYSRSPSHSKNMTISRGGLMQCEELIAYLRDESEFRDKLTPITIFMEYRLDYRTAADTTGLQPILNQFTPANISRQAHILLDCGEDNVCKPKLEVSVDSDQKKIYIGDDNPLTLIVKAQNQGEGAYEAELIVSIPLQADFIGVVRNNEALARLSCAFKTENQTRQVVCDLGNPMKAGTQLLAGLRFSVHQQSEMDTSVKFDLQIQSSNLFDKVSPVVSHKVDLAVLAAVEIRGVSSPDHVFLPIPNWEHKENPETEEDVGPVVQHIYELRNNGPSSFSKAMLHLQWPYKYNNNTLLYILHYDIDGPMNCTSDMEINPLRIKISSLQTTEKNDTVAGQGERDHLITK
Sequence of Integrin alpha-V/beta-3 (P06756 891-1048 limits assumed): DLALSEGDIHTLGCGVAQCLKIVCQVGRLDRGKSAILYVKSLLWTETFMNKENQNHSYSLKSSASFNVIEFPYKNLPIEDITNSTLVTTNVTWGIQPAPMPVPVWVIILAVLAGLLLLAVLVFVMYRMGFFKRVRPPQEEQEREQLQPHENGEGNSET

Row | SMILES | IC50 [nM]
1 | O=C(O)C[C@H](NC(=O)CNC(=O)CCCc1ccc2c(n1)NCCC2)c1cccnc1 | 8.8
2 | O=C(NC[C@H](NS(=O)(=O)c1ccccc1)C(=O)O)c1ccc(OCCC2CCNCC2)cc1 | > 1000
3 | O=C(O)C[C@H](NC(=O)CN1CCC(CCc2ccc3c(n2)NCCC3)C1=O)c1cccnc1 (stereo not given in full) | 0.35

Compounds with a lower IC50, results first:

Row | IC50 [nM] | SMILES
4 | 0.15 | CNc1cccc(CCOc2ccc3c(c2)CN(CC(F)(F)F)C(=O)[C@H](CC(=O)O)C3)n1
5 | 0.04 | O=C(O)C[C@H](NC(=O)CN1CCC(CCc2ccc3c(n2)NCCC3)C1=O)c1cnc2ccccc2c1 (stereo not given in full)
